UPR CHOP act: activators of apoptotic arm of unfolded protein response (CHOP). CHO-CHOP luciferase reporter, UPR activation, luminescence; percent of tunicamycin response over DMSO baseline. activation, % at 10 µM. actives 0.34% (n = 330,000);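 active means at 10 µM dose, activation of 40% or more, normalized to positive control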;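 further: 100% = tunicamycin at 10 µg/mL and 0% = DMSO alone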
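System: CHO-CHOP luciferase reporter cell line; amount: 500 cells/well; buffer or medium: F12 medium containing 10% fetal bovine serum; incubation: 6 h compound exposure at 37 °C after overnight seeding; measured by: luciferase luminescence after 10 min with Steady-Glo reagent; evaluation: % reporter activation, DMSO baseline versus tunicamycin full activation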
CHOP inh: blocks CHOP induction under ER stress; CHO-K1 CHOP-promoter luciferase, tunicamycin-induced, 15-18 h; inhibition, % at 10 µM; actives 3.8% (n = 220,000); AID 2732;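 active means compounds that reduced the stress-induced luciferase reporter signal by more than about 70% of percent inhibition, limit read from the data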;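 further: 0% = tunicamycin plus vehicle and 100% = wells without tunicamycin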
B2AR ag: agonists of human beta-2 adrenergic receptor inducing internalization. actives 0.43% (n = 340,000). P07550. AID 504454. Am2.2-beta2AR cells, FAP receptor internalization, flow cytometry. response, % (test concentration not listed);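 active means response above a set limit, near 3 SD of response in nonfluorescent compounds, cut at about 42% in these data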
VLA-4 inh: inhibition in a human VLA-4 binding assay. actives 0.2% (n = 330,000). VLA-4 expressing cells, ligand binding flow cytometry. inhibition, % (about 7 µM as worked out from the volumes in the protocol). AID 2557; in the data active means inhibition above about 50%
UPR XBP1 act: activators of adaptive arm of unfolded protein response (XBP1); CHO-XBP1 luciferase reporter, IRE1-XBP1 UPR activation, luminescence; percent of tunicamycin response, DMSO as zero; activation, % at 20 µM; actives 0.33% (n = 330,000); AID 463104;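 active means versus positive control, 20 µM dose yields 30% or more activation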;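 further: 100% = tunicamycin at 10 µg/mL and 0% = DMSO only wells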
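Material: CHO-XBP1 cells stably carrying IRE1-XBP1-driven luciferase reporter / Amount: 1000 cells per well / Compound: 20 µM, 1% DMSO / Times: 6 h treatment, 37 °C / Detection: luciferase luminescence / Measure: % activation of reporter signal versus tunicamycin and DMSO controls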
UPR CHOP confirm: apoptotic UPR (CHOP) activation, confirmed. shares compounds with UPR CHOP act. CHO-CHOP cells, CHOP-luciferase reporter luminescence; percent of tunicamycin response, DMSO as zero. activation, % at 10 µM. actives 64% (n = 1,000). AID 463112; in the data active means activation above about 33%;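 further: 0% = DMSO wells and 100% = tunicamycin 10 µg/mL wells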
XBP1 UPR conf: adaptive UPR (XBP1) activation, confirmed. CHO-XBP1 IRE1-XBP1 luciferase reporter, luminescence. actives 63% (n = 1,000). activation, % at 20 µM. shares compounds with UPR XBP1 act;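 active means reporter signal at least 30% of the positive control's activation in two or more of four replicate wells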;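 further: plate controls were DMSO negative control for no effect and tunicamycin 10 µg/mL positive control for full effect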
Beta2AR ag CP1: agonists of human beta-2 adrenergic receptor | AID 540358 | shares compounds with B2AR ag | percent response (surface receptor), % at 10 µM | actives 25% (n = 1,100) | Am2.2-beta2AR cells, FAP surface receptor, flow cytometry; stronger effect = lower value;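 active means surface receptor percent response at or below 58%, roughly 3 SD from nonfluorescent compounds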
B2AR FAP counter: fluorescence artifact in beta-2AR agonist FAP counterscreen; Am2.2 cells, FAP fluorogen flow cytometry; stronger effect = lower value; shares compounds with B2AR ag; 1,100 tested, under 10 active; calls only at 10 µM;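 active means percent response below a set limit in fluorescence channel 1 and below 50% in channel 8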
Numbers without * were called inactive; i = inactive; · = no result given. Shown is part of a subset that was picked to be rich in hits.

SMILES	UPR CHOP act	CHOP inh	B2AR ag	VLA-4 inh	UPR XBP1 act	UPR CHOP confirm	XBP1 UPR conf	Beta2AR ag CP1	B2AR FAP counter
Cc1cccc(C(=O)OC(C)C(=O)N2CCN(Cc3ccccc3)CC2)c1 (stereo not drawn)	1	·	-1	·	0	·	·	·	·
COc1ccccc1C(CCNCc1ccccc1)c1ccc(OC(C)C)cc1 (stereo not drawn)	0	·	25	9	-6	·	·	111	i
CCNC(=O)c1ccccc1SCc1ccccc1	-1	-21	2	-1	0	·	·	·	·
O=C(Cc1ccc(Cl)cc1)N/N=C/c1cccc(O)c1	-2	·	-2	14	3	·	·	·	·
Cc1ccc(S(=O)(=O)Nc2cccc3cccnc23)cc1	621*	-167	45*	7	-5	326*	·	87	i
CC1=C/C(=N\OS(=O)(=O)c2ccccc2)C(C(C)C)=CC1=O	·	55	17	8	·	·	·	·	·
CCc1ccc2nc(N(CCCN(C)C)C(=O)c3ccc(S(=O)(=O)N4CCc5ccccc5C4)cc3)sc2c1	41*	·	35	-6	59*	30	59*	·	·
COC(=O)c1ccc(C(=O)OC)c(NC(=O)CSc2cccc[n+]2[O-])c1	87*	-64	4	-2	19	122*	·	102	i
Cc1nn(Cc2ccccc2)c(N)c1C#N	-2	20	4	12	-3	·	·	·	·
COc1ccc(N=c2oc3c(OC)cccc3cc2C(=O)NCc2ccco2)c(OC)c1	172*	89*	1	2	74*	101*	22	·	·
CCOC(=O)N1CCN(S(=O)(=O)c2ccc(C(=O)Nc3nc4c(s3)CC(C)CC4)cc2)CC1 (stereo not drawn)	64*	93*	6	-12	62*	96*	116*	·	·
Cc1ccc(C(C[N+](=O)[O-])Sc2ccc(N)cc2)cc1 (stereo not drawn)	117*	-9	70*	20	-4	-6	·	102	i
COc1cccc2cc(C(=O)NCc3ccc(Cl)cc3)c(=O)oc12	-1	·	13	-8	3	·	·	·	·
S=C(Nc1ccccc1)Nc1nccs1	104*	-213	0	12	20	60*	·	94	i
CCOc1ccc(-n2nc3ccc(NC(=O)c4ccc5c(c4)OCCO5)cc3n2)cc1	73*	76*	69*	12	155*	20	122*	98	i
Cn1cc(CN2CCC(n3nccc3NC(=O)CCOc3ccccc3)CC2)cn1	-1	·	-4	-108	-2	·	·	·	·
COc1ccc2nc(/C(C#N)=C\c3ccc(Oc4ccc([N+](=O)[O-])cn4)cc3)[nH]c2c1	98*	71*	24	-10	182*	24	37*	·	·
CC1(C)CC(Cc2cccc(C(F)(F)F)c2)N(C(=O)OC(C)(C)C)C1 (stereo not drawn)	·	·	·	·	·	·	·	111	i
CC(O)(CS(=O)(=O)Cc1ccc(Cl)cc1)C(=O)Nc1cccc(C(F)(F)F)c1 (stereo not drawn)	-2	6	-6	12	-1	·	·	·	·
CCOC(=O)c1cnc(-n2nc(C)cc2C)nc1NC	1	-23	-8	1	0	·	·	105	i
Cn1nnnc1Sc1ncnc2scc(-c3cc4ccccc4o3)c12	86*	·	53*	0	-7	118*	·	57*	i
O=Cc1ccc(O)c2ncccc12	86*	20	9	·	24	89*	·	98	i
N=c1c(-c2nc3ccccc3[nH]2)cc(C(=O)c2ccco2)nn1-c1ccccc1	153*	-123	-14	-14	33*	148*	28	·	·
COc1ccc(Cl)cc1N(CC(=O)NC1CC1)S(=O)(=O)c1ccc(C)c([N+](=O)[O-])c1	0	21	-5	17	-3	·	·	·	·
COc1cc([C@H]2c3[nH]c4ccccc4c3C[C@H]3C(=O)N4[C@@H](c5cc(OC)c(OC)c(OC)c5)c5[nH]c6ccccc6c5C[C@H]4C(=O)N23)cc(OC)c1OC	88*	96*	23	23	153*	109*	118*	·	·
COC(=O)c1c(NC(=O)CC2Nc3ccccc3NC2=O)sc(C)c1C (stereo not drawn)	160*	35	-7	-19	47*	40*	31*	·	·
CN(C)S(=O)(=O)c1ccc(Cl)c(C(=O)Nc2ccc(S(=O)(=O)N3CCOCC3)cc2)c1	0	·	-6	-6	4	·	·	·	·

High-throughput results as filed in PubChem BioAssay.
